Screening data: PubChem, several laboratories
Sampled rows, rich in hits. Any-hit rate of the full collection: about 1.1%.
FXIIa inh 1536: inhibitors of human coagulation factor XIIa; purified FXIIa, Boc-QGR-AMC fluorogenic substrate, 2 h; inhibition, % at 5 µM; hit rate 0.3% among 220,000; P00748; in the data active means inhibition above about 40%;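 further: 0% = enzyme with no compound and 100% = blank without enzyme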
hK5 inh: inhibitors of human kallikrein 5. inhibition, % at 5 µM. recombinant hK5, fluorogenic AMC substrate cleavage. hit rate 0.59% among 210,000. Q9Y337;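 active means inhibition of 40% or more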;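 further: 0% = enzyme controls without compound and 100% = no-enzyme blanks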
Furin inhibitor: blocks human furin protease activity. P09958. hit rate 0.061% among 220,000. inhibition, % at 20 µM or 30 µM. purified furin, fluorogenic substrate cleavage; in the data active means inhibition above about 25%
Thrombin inh: blocks human thrombin protease activity; AID 1046; P00734; hit rate 0.26% among 220,000; alpha-thrombin, Boc-VPR-AMC fluorogenic substrate cleavage; inhibition, % at 5 µM;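 active means inhibition at or above 40%; inactive means inhibition below 40%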;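 further: 0% = enzyme with no compound and 100% = wells without enzyme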
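Test system: human alpha-thrombin; medium: pH 7.5 Tris-saline with Tween 20; times: reaction at room temperature; signal: AMC fluorescence at 355 nm excitation and 460 nm emission; also added: Boc-VPR-AMC substrate, 15 µM final; dosing: one concentration per compound, 5 µM, with 0.2% DMSO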
FXIa inh 1536: inhibitors of human coagulation factor XIa. inhibition, % at 5 µM. hit rate 0.14% among 220,000. P03951. purified FXIa, Boc-Glu-Ala-Arg-AMC fluorogenic substrate;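 active means inhibition of at least 40%; inactive means inhibition below 40%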;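 further: fluorescence of freed AMC excited at 355 nm; 0% = enzyme without compound and 100% = no enzyme blank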
Starred values were filed as active, the others as inactive.

SMILES | FXIIa inh 1536 | hK5 inh | Furin inhibitor | Thrombin inh | FXIa inh 1536
COC(=O)c1ccccc1NC(=O)CN(C)S(=O)(=O)c1ccc(OC)c(C)c1 | 4.0 | 118.7* | -12.8 | 2.4 | -4.0
Cn1ncc([N+](=O)[O-])c1C(=O)Nc1ccc(-c2nc3ccccc3o2)cc1 | 4.9 | -4.2 | -3.3 | 6.3 | -1.1
CCC1CCC2(CC1)SCC(=O)N2c1ccccc1 (stereo not drawn) | 29.6 | 63.3* | -7.1 | 13.0 | 59.2*
Cc1cccc(OCCn2c(-c3ccco3)nc3ccccc32)c1 | 21.9 | 48.3* | -18.0 | 17.7 | -6.4
COC(=O)c1c(NC(=O)COC(=O)Cn2cnc3ccccc32)sc(C)c1C | 15.0 | 37.3 | -2.3 | 11.9 | 43.6*
CN(C)/C=C1\C(=O)N(C)N=C1C(F)(F)F | 5.3 | -9.0 | -31.4 | 4.5 | -3.5
CCCOC(=O)c1ccc(NC(=O)c2ccccc2[N+](=O)[O-])cc1 | 3.4 | -6.0 | -26.3 | -7.0 | -4.5
COc1ccc(CCNC(=O)C2CCC(CNS(=O)(=O)c3ccccc3)CC2)cc1OC (stereo not drawn) | 25.6 | 20.6 | -6.2 | 52.6* | 29.3
CN(C)CCCNc1ncnc2sc(-c3ccccc3)cc12 | 7.4 | -0.2 | -30.8 | 95.2* | -0.3
O=S(=O)(Nc1ccccc1)c1ccc(-c2csnn2)cc1 | 43.4* | 25.8 | -2.9 | 18.5 | 26.3
CCOCCCn1cnc2c(c1=O)c1nc3ccccc3nc1n2-c1ccccc1 | 53.6* | 21.5 | -3.3 | 21.4 | 13.2
Cc1cc(C)nc(SCCS(=O)(=O)Cc2ccccc2)n1 | 19.9 | 114.9* | -17.9 | 20.6 | 8.2
CCCCNC(=O)C(CC)Sc1nc2sc(C(=O)OC)c(C)c2c(=O)n1N (stereo not drawn) | 9.4 | 4.0 | -25.2 | -4.1 | -4.0
CCOC(=O)N1CCN(S(=O)(=O)c2cc([N+](=O)[O-])c(C)cc2C)CC1 | 10.9 | -3.2 | -15.6 | -3.1 | -3.3
Cc1cccc(C)c1N1CCN(C(=O)Cn2cncn2)CC1 | 5.5 | -20.0 | -22.9 | -3.7 | -1.2
C/C(=N\NC(=O)c1cccc(N/N=C(\C)c2ccncc2)c1)c1ccncc1 | 9.5 | 9.4 | -24.7 | -4.1 | 1.3
Cc1cc(C)nc(Nc2ccccc2Br)n1 | 20.0 | 58.9* | -17.3 | 44.6* | 19.9
CN1CCN(C(=O)c2cc3c(C(F)(F)F)nn(C)c3s2)CC1 | 2.1 | 47.7* | -6.4 | 4.3 | -4.9
CCN(CC)C(=S)Nc1ccc(OC)cc1 | 7.1 | -30.2 | -31.4 | -5.5 | 0.2
CC(C)(C)NC(=O)CN(Cc1ccc(F)cc1)C(=O)Cn1nnc(-c2ccc(F)cc2)n1 | 8.5 | 1.9 | -31.0 | -5.8 | -1.8
CCN=C(NC#N)SCc1c(F)cccc1Cl | 6.1 | -13.1 | -17.4 | -3.3 | -6.1
Cc1ccc(CSCC(=O)Nc2ccc3c(c2)OCO3)cc1 | 26.2 | 46.0* | -9.4 | -3.1 | 16.7
O=C(O)CCC(=O)NNC(=O)c1ccc(Br)cc1 | 9.4 | -4.2 | -20.3 | -2.2 | 4.9
O=c1cc2c(=O)oc3cc(O)c(O)oc3c2c(O)c1O | 3.8 | -2.8 | -7.5 | -1.4 | 21.1
Cc1cc(C(=O)Cn2nc(C(=O)O)c3ccccc3c2=O)c(C)n1-c1ccc(F)cc1 | 25.5 | -1.6 | -12.4 | 3.7 | 24.4
SMILES | FXIIa inh 1536 | hK5 inh | Furin inhibitor | Thrombin inh | FXIa inh 1536
CC(C)c1ccc(-c2c(C#N)c(N)nc(SCC(=O)N3CCCCC3)c2C#N)cc1 | 1.0 | -2.3 | -21.2 | -2.7 | -7.2
CCOc1ccc(C(=O)Nc2ccc(N3CCN(C)CC3)cc2)cc1Br | 16.5 | 5.2 | 26.0* | 4.0 | 0.4
COc1ccc(N2CCN(Cc3nc(-c4ccccc4)no3)CC2)cc1 | 11.2 | 0.2 | -27.3 | 9.5 | -0.4
CCOc1ccc(CSCCNC(=S)Nc2ccccc2)cc1 | -5.7 | 50.7* | -16.4 | 19.6 | 1.1
O=C1N(Cc2cccnc2)C[C@@H]2C[C@@H](c3cccc(Oc4ccccc4)c3)N3CCC[C@@]123 | 3.0 | -0.3 | -2.3 | -2.4 | -1.4
Cc1sc2nc(COC(=O)CNC(=O)c3ccc(C(C)(C)C)cc3)[nH]c(=O)c2c1C | 10.6 | -4.9 | -23.8 | 2.0 | 4.8
Cc1noc(C)c1C(=O)NCc1ccccc1F | -8.7 | -29.4 | -30.5 | 0.4 | -9.6
O=S(=O)(NC(=NCc1ccccc1)c1ccc(F)cc1)c1ccc(Cl)cc1 | 12.2 | 1.4 | -27.7 | -3.5 | -0.2
O=C(Cn1cncn1)c1ccc(F)cc1F | 8.3 | -6.6 | -15.8 | 0.4 | 6.9
CS(=O)(=O)c1nc(-c2ccc(Br)cc2)n[nH]1 | 98.1* | -1.7 | -17.3 | -5.6 | 2.9
